CaV13 ICDI inh – Primary screen for inhibitors of IQ motif and Ca2+-dependent inactivation inhibitor domain binding in CACNA1D, Förster resonance energy transfer in living cells, …. inhibition, % at 12.3 µM. HEK cells, CFP/YFP FRET ICDI-IQ, plate reader, 10 min; percent FRET-ratio fall versus neutral wells. 340,000 tested, 0.098% active;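 active means mean replicate inhibition of at least 30% and at least 1% of replicates passing that level; inconclusive means only one of the two criteria is met; inactive means neither criterion is met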;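 further: 0% = median of the neutral control wells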
N-glyco inh – increase of ERlucT glycosylation luciferase signal, primary screen, N-linked glycosylation inhibitor project, D54 ERlucT cells, luminescence, set 2; D54 ERlucT glycosylation luciferase reporter, 24 h; percent of 100 nM tunicamycin response; reporter increase, % at 12.5 µM; 360,000 tested, 0.23% active; AID 588692, 2011;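 active means mean luciferase reporter signal, scaled so untreated is 0 and the glycosylation-blocking control 100, at or above a set limit in every replicate; inconclusive means mean reaches the limit but not every replicate does; inactive means mean below the limit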;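 further: luciferase carries N-glycosylation sites so blocking glycosylation raises the light; 0% = median of neutral control wells and 100% = median of 100 nM tunicamycin wells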
FN deposition inh – inhibitors of fibronectin matrix deposition, primary screen, AH1F cells, Alexa488-fibronectin fluorescence, plate reader | AH1F fibroblasts, overnight | inhibition, % at 12.6 µM | 350,000 tested, 0.086% active;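 active means mean inhibition across replicates of 30% or more, regardless of how many single replicates reach that level; inconclusive means mean under 30% yet at least half of replicates reach 30%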;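 further: positive control wells lacked labelled fibronectin entirely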
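material = AH1F fibroblast monolayer depositing Alexa488-labelled fibronectin into matrix | amount = 10000 AH1F cells/well | buffer or medium = DMEM plus 2% serum, read in PBS | incubation = 1 h cell adhesion before compound, then overnight fibronectin incubation | detection = fluorescence at 485 nm excitation, 525 nm emission | evaluation = percent inhibition as loss of matrix-bound fibronectin fluorescence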
RAD54 branch – inhibitors of human RAD54 branch migration, primary screen, biochemical, fluorescence, single point; RAD54 Holliday junction branch migration, FAM/BHQ fluorescence; DNA repair and recombination protein RAD54-like (Homo sapiens), Q92698; inhibition, % at 10.4 µM; 360,000 tested, 0.14% active; AID 602329, 2012;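 active means mean normalized replicate activity at least 40 and at least half of replicates scoring 40 or more; inconclusive means only one of the two criteria met; inactive means mean below 40 and under half of replicates reaching 40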;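 further: 0% = median of neutral control wells and 100% = median of positive control wells; inhibitors cause a drop in the FAM fluorescence signal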
Target sequence (Q92698 whole entry, looked up): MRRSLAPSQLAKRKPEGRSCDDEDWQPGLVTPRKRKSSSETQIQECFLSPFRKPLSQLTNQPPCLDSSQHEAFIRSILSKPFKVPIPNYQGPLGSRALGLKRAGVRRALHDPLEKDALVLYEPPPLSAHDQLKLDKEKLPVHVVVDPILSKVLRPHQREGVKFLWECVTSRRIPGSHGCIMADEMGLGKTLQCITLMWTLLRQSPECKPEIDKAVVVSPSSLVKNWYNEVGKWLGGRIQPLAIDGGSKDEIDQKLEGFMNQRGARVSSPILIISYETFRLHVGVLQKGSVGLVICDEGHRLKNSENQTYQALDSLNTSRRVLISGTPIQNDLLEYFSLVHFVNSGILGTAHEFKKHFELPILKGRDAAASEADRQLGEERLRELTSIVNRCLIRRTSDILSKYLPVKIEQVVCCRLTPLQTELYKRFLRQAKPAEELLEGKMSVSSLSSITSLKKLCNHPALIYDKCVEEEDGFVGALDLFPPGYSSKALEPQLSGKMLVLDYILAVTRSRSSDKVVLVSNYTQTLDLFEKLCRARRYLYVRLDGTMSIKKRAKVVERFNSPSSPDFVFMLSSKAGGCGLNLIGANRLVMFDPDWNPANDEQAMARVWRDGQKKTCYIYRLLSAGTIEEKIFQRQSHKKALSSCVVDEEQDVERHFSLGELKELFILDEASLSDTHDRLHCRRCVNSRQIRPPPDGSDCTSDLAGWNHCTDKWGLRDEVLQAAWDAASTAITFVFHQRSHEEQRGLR
RAD52 inh – RAD52 DNA annealing inhibitors, primary screen, biochemical, FRET, single point, set 2. inhibition, % at 18.7 µM. AID 651710, 2012. recombinant RAD52 DNA annealing, FRET fluorescence. DNA repair protein RAD52 homolog (Homo sapiens), P43351. 360,000 tested, 0.46% active;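 active means every replicate showing at least 50% inhibition; inconclusive means mean inhibition at least 50% but not in every replicate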
DNA binding – DNA binding of candidate compounds, dose response, artefact control for RAD54 inhibitor project, biochemical, fluorescence polarization, cherry-pick; shares compounds with RAD54 branch; Acridine orange-DNA displacement, 20 min; AC50, µM (doses to about 35 µM), for inactives: at the highest dose activity change, negative = DNA binding; 460 tested, 8% active; AID 651673, 2012;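 active means signal drop giving an AC50 within twice the top valid tested concentration of each sample, actives reach about 35 µM in these data; inactive means activity opposite to expected, plus the rest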;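 further: polarization loss reports compound binding to salmon sperm DNA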
* hit, by the source's call. Shown are actives, neighbours in structure and some others; about 0.7% of the full set was active somewhere.

Results for Cc1c(Cl)ccc(S(=O)(=O)NCCCn2ccnc2)c1Cl ?
CaV13 ICDI inh: 0; N-glyco inh: 0; FN deposition inh: -3; RAD54 branch: inconclusive; RAD52 inh: 0; DNA binding: -9%

How did CCNC(=O)C[C@H]1CC[C@@H]2[C@H](COc3ccc(NC(=O)Nc4cccc(OC)c4)cc3C(=O)N2C)O1 do in these assays?
FN deposition inh: 8; RAD54 branch: -5

Results for NNC(=O)c1oc2nc(-c3cccs3)cc(-c3ccco3)c2c1N ?
CaV13 ICDI inh: -8; N-glyco inh: 51*; FN deposition inh: 2; RAD54 branch: inconclusive; RAD52 inh: -10; DNA binding: -3%

Results for C[C@H](CO)N1C[C@H](C)[C@@H](CN(C)S(=O)(=O)c2ccccc2)Oc2ncc(Br)cc2C1=O ?
RAD54 branch: -20; RAD52 inh: 6

What do the screens show for `Cc1ccc(-c2cc(-c3ccco3)c3c(N)c(C(=O)NN)oc3n2)cc1`?
CaV13 ICDI inh: -7; N-glyco inh: 5; FN deposition inh: 1; RAD52 inh: -28

Results for CN1CCN(c2ncnc3c2[nH]c2ccc(F)cc23)CC1 ?
CaV13 ICDI inh: -4; N-glyco inh: 0; RAD54 branch: 76*; DNA binding: -3%

How did O=C(C[C@H]1C[C@@H]2c3cc(NS(=O)(=O)c4ccc(F)cc4)ccc3O[C@@H]2[C@@H](CO)O1)N1CCOCC1 do in these assays?
FN deposition inh: 1; RAD54 branch: 3; RAD52 inh: 4

How did C/C=C/c1ccc([C@@H]2[C@H](CO)N(CCC(F)(F)F)C23CN(C(=O)COC)C3)cc1 do in these assays?
RAD52 inh: 5

Results for CCN(CC)CCn1c2ccccc2c2nc3ccc([N+](=O)[O-])cc3cc21 ?
CaV13 ICDI inh: -5; N-glyco inh: 70*; FN deposition inh: -5; RAD54 branch: inconclusive; RAD52 inh: -28; DNA binding: -12%

Results for C[C@@H]1CCCCO[C@H](CN(C)C(=O)c2ccccc2)[C@@H](C)CN([C@@H](C)CO)C(=O)c2cc(NC(=O)Nc3ccccc3)ccc2O1 ?
FN deposition inh: 2; RAD54 branch: -23; RAD52 inh: 6

What do the screens show for `CSc1ccc(Cn2c(C)c(C(=O)NCc3cccc(C)c3)sc2=O)cc1`?
CaV13 ICDI inh: -9; N-glyco inh: -7; FN deposition inh: 5; RAD54 branch: -1; RAD52 inh: -21

How did COc1cc2[nH]c3c(=O)n(CCN(C(C)C)C(C)C)cnc3c2cc1OC do in these assays?
CaV13 ICDI inh: -5; N-glyco inh: 3; FN deposition inh: 4; RAD54 branch: inconclusive; DNA binding: 7%

How did CCOc1cc2nc(-c3ccc(OC)c(OC)c3)nc(NCCCN3CCOCC3)c2cc1OC do in these assays?
CaV13 ICDI inh: -5; N-glyco inh: -2; FN deposition inh: 14; RAD54 branch: 85*; DNA binding: inactive

How did COc1ccc(NC(=O)N(C)C[C@@H]2Oc3c(NC(=O)c4ccc(-c5nccs5)cc4)cccc3C(=O)N([C@@H](C)CO)C[C@@H]2C)cc1 do in these assays?
RAD54 branch: 2; RAD52 inh: -3

How did Cn1nc(-c2ccccn2)nc2c(=O)n(C)c(=O)nc1-2 do in these assays?
CaV13 ICDI inh: -4; N-glyco inh: -23; FN deposition inh: 13; RAD54 branch: 61*; RAD52 inh: 6; DNA binding: 12%

How did COc1ccc(Nc2c3c(nc4ccc(C)cc24)CCC3)cc1 do in these assays?
CaV13 ICDI inh: -20; N-glyco inh: 1; FN deposition inh: -4; RAD54 branch: 54*; RAD52 inh: 41; DNA binding: -2%

How did CCCN1C[C@@H](C)[C@@H](OC)CN(C)C(=O)c2cc(NC(=O)CC(F)(F)F)ccc2OC[C@@H]1C do in these assays?
FN deposition inh: -11; RAD52 inh: -11
